Measured values: ChEMBL document CHEMBL3600355, “The importance of the 6- and 7-positions of tetrahydroisoquinolines as selective antagonists for the orexin 1 receptor” (Bioorg Med Chem, 2015)
The source made the active and inactive calls. The calls are words filed in the database; no cut-off is given here.

Legend:
[1] = biological target: T1, Orexin receptor type 2 (Homo sapiens) (UniProt O43614); assay: Antagonist activity at human OX2 receptor expressed in CHO-RD-HGA16 cells assessed as inhibition of orexin-A-induced calcium mobilization at 10 uM preincubated for 15 mins followed by orexin-A addition measured every 1.52 secs over 60 secs by calcium 5 dye-based fluorescence assay relative to control; assay type: functional, cell-based
T1 sequence (whole entry): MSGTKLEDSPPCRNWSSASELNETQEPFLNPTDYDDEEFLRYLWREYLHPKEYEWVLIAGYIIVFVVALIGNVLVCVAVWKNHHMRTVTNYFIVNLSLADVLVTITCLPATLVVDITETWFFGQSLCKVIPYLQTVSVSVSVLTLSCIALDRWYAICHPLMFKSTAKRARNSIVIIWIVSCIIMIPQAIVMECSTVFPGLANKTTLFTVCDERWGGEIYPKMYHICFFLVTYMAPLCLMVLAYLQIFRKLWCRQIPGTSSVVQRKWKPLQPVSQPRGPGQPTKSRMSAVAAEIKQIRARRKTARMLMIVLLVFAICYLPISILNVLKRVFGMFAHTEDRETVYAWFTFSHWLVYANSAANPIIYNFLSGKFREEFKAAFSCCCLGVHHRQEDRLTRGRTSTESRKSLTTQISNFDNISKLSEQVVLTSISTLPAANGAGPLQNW
Summary of the method: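 OX2 stable CHO-RD-HGA16 cells, Calcium 5 dye-loaded, were pre-incubated 15 min at 37°C with compound at 10 μM before orexin A addition. Calcium fluorescence was read every 1.52 s for 60 s and percent inhibition of the orexin A response recorded.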

[2] = biological target: T1, Orexin receptor type 2 (Homo sapiens); assay: Agonist activity at human OX2 receptor expressed in CHO-RD-HGA16 cells assessed as induction of calcium mobilization at 10 uM measured every 1.52 secs over 60 secs by calcium 5 dye-based fluorescence assay; assay type: functional, cell-based
Summary of the method: (§1)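 Stable CHO-RD-HGA16 lines overexpressing human OX1 or OX2, plated overnight at 25,000 cells/well, 37°C, 5% CO2. Loaded 45 min with Calcium 5 dye in HBSS/20 mM HEPES/2.5 mM probenecid, pH 7.4. Compound tested alone at 10 μM; fluorescence (ex 485/em 525 nm) read every 1.52 s for 60 s.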

[3] = biological target: T2, Orexin/Hypocretin receptor type 1 (Homo sapiens) (UniProt O43613); assay: Agonist activity at human OX1 receptor expressed in CHO-RD-HGA16 cells assessed as induction of calcium mobilization at 10 uM measured every 1.52 secs over 60 secs by calcium 5 dye-based fluorescence assay; assay type: functional, cell-based; summary of the method: as §1
T2 sequence (whole entry): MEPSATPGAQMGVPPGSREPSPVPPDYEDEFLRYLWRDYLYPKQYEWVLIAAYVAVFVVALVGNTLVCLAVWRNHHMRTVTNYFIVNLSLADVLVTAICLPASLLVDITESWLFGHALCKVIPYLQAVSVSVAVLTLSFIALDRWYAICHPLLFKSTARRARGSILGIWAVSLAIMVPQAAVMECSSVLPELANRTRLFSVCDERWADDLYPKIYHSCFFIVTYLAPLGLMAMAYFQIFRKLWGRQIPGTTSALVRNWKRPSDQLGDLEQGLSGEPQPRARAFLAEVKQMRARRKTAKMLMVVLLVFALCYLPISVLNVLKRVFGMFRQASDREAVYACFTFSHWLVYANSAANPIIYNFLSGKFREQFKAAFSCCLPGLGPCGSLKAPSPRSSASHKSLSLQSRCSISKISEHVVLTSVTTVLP

Homo sapiens [4] = species on record: Homo sapiens; assay: Selectivity ratio of Ke(app) for human OX2 receptor to Ke(app) for human OX1 receptor
[5] = biological target: T2, Orexin/Hypocretin receptor type 1 (Homo sapiens); assay: Competitive antagonist activity at human OX1 receptor expressed in CHO-RD-HGA16 cells assessed as inhibition of orexin-A-induced calcium mobilization preincubated for 45 mins followed by orexin-A addition measured every 1.52 secs over 60 secs by calcium 5 dye-based fluorescence assay; assay type: functional, cell-based
Summary of the method: (§2)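 Curve-shift assay in human OX1 CHO-RD-HGA16 cells, with antagonist–receptor pre-incubation lengthened to 45 min or 1 hr before orexin A addition. Calcium 5 fluorescence was monitored, and each point is a composite of at least three experiments in duplicate.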

[6] = biological target: T2, Orexin/Hypocretin receptor type 1 (Homo sapiens); assay: Insurmountable antagonist activity at human OX1 receptor expressed in CHO-RD-HGA16 cells assessed as inhibition of orexin-A-induced calcium mobilization preincubated for 15 mins followed by orexin-A addition measured every 1.52 secs over 60 secs by calcium 5 dye-based fluorescence assay; assay type: functional, cell-based
Summary of the method: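 Human OX1 or OX2 stable CHO-RD-HGA16 cells were dye-loaded with Calcium 5, then given a single compound concentration for 15 min at 37°C. Orexin A serial dilutions were added at 19 s and fluorescence read every 1.52 s over 60 s. Orexin A EC50 curves were run with and without compound and fitted to a three-parameter logistic. Apparent Ke was taken from the right-shift; three independent experiments in duplicate, N=2 where Ke >10 μM.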

[7] = biological target: T2, Orexin/Hypocretin receptor type 1 (Homo sapiens); assay: Competitive antagonist activity at human OX1 receptor expressed in CHO-RD-HGA16 cells assessed as inhibition of orexin-A-induced calcium mobilization compound treated simultaneous with orexin-A by fluorescence assay; assay type: functional, cell-based
Summary of the method: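 Antagonist and orexin A were added simultaneously to Calcium 5-loaded human OX1 CHO-RD-HGA16 cells, with calcium mobilization curve-shift measured. Data are composites of at least three experiments in duplicate.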

[8] = biological target: T2, Orexin/Hypocretin receptor type 1 (Homo sapiens); assay: Competitive antagonist activity at human OX1 receptor expressed in CHO-RD-HGA16 cells assessed as inhibition of orexin-A-induced calcium mobilization preincubated for 1 hr followed by orexin-A addition measured every 1.52 secs over 60 secs by calcium 5 dye-based fluorescence assay; assay type: functional, cell-based; summary of the method: as §2
Homo sapiens [9] = species on record: Homo sapiens; assay: Selectivity for human OX1 receptor over human OX2 receptor

COc1ccc(CC2c3ccc(OCC(F)(F)F)cc3CCN2CC(=O)NCc2ccccc2)cc1OC (stereo not drawn)
inhibition [1]: < 50%

COc1ccc(CC2c3ccc(OCc4ccccc4)cc3CCN2CC(=O)NCc2ccccc2)cc1OC (stereo not drawn)
inhibition [1]: < 50%

COc1ccc(CC2c3ccc(NCCN4CCCCC4)cc3CCN2CC(=O)NCc2ccccc2)cc1OC (stereo not drawn)
inhibition [1]: < 50%

CCOC(=O)CCCCCCNc1ccc2c(c1)CCN(CC(=O)NCc1ccccc1)C2Cc1ccc(OC)c(OC)c1 (stereo not drawn)
inhibition [1]: < 50%

CCCN(CCC)c1ccc2c(c1)CCN(CC(=O)NCc1ccccc1)C2Cc1ccc(OC)c(OC)c1 (stereo not drawn)
inhibition [1]: < 50%

CCOC(=O)CCCNc1ccc2c(c1)CCN(CC(=O)NCc1ccccc1)C2Cc1ccc(OC)c(OC)c1 (stereo not drawn)
Activity [2]: inactive
Activity [3]: inactive

CCOC(=O)CCNc1ccc2c(c1)CCN(CC(=O)NCc1ccccc1)C2Cc1ccc(OC)c(OC)c1 (stereo not drawn)
Activity [2]: inactive
Activity [3]: inactive
inhibition [1]: < 50%

CCCCCCN(C)c1ccc2c(c1)CCN(CC(=O)NCc1ccccc1)C2Cc1ccc(OC)c(OC)c1 (stereo not drawn)
inhibition [1]: < 50%

COc1ccc2c(c1)C(Cc1ccc(OC)c(OC)c1)N(CC(=O)NCc1ccccc1)CC2 (stereo not drawn)
Activity [2]: inactive
Activity [3]: inactive

COc1ccc(CC2c3ccc(NCC4CC4)cc3CCN2CC(=O)NCc2ccccc2)cc1OC (stereo not drawn)
inhibition [1]: < 50%

CCCCOc1ccc2c(c1)C(Cc1ccc(OC)c(OC)c1)N(CC(=O)NCc1ccccc1)CC2 (stereo not drawn)
Activity [2]: inactive
Activity [3]: inactive
inhibition [1]: < 50%

CCCOc1ccc2c(c1)C(Cc1ccc(OC)c(OC)c1)N(CC(=O)NCc1ccccc1)CC2 (stereo not drawn)
Ratio Ke (Homo sapiens [4]): 108
Activity [2]: inactive
Activity [3]: inactive

COc1ccc(CC2c3ccc(N(C)Cc4ccccc4)cc3CCN2CC(=O)NCc2ccccc2)cc1OC (stereo not drawn)
inhibition [1]: < 50%

COc1ccc(CC2c3ccc(NCCCCOc4ccccc4)cc3CCN2CC(=O)NCc2ccccc2)cc1OC (stereo not drawn)
inhibition [1]: < 50%

CCOC(=O)CCCOc1ccc2c(c1)CCN(CC(=O)NCc1ccccc1)C2Cc1ccc(OC)c(OC)c1 (stereo not drawn)
Activity [2]: inactive
Activity [3]: inactive
inhibition [5]: Active
inhibition [6]: Active
inhibition [7]: Active
inhibition [1]: < 50%
Ke(app) [8]: 1000 nM

COc1ccc(CC2c3ccc(NCCCc4ccccc4)cc3CCN2CC(=O)NCc2ccccc2)cc1OC (stereo not drawn)
inhibition [1]: < 50%

COC(=O)CCCCNc1ccc2c(c1)CCN(CC(=O)NCc1ccccc1)C2Cc1ccc(OC)c(OC)c1 (stereo not drawn)
inhibition [1]: < 50%

COc1ccc(CC2c3ccc(NC(C)=O)cc3CCN2CC(=O)NCc2ccccc2)cc1OC (stereo not drawn)
inhibition [1]: < 50%

COc1ccc(CCNc2ccc3c(c2)CCN(CC(=O)NCc2ccccc2)C3Cc2ccc(OC)c(OC)c2)cc1OC (stereo not drawn)
Ke(app) [5]: 2180 nM
inhibition [6]: Active
inhibition [7]: Active
inhibition [1]: < 50%
inhibition [8]: Active

COc1ccc(CC2c3ccc(N(C)C)cc3CCN2CC(=O)NCc2ccccc2)cc1OC (stereo not drawn)
inhibition [1]: < 50%

COc1ccc(CC2c3cc(OC(C)C)ccc3CCN2CC(=O)NCc2ccccc2)cc1OC (stereo not drawn)
Activity [2]: inactive
Activity [3]: inactive
Ratio Ke (Homo sapiens [9]): 201
inhibition [1]: < 50%

COc1ccc(CC2c3ccc(NC(=O)c4ccccc4)cc3CCN2CC(=O)NCc2ccccc2)cc1OC (stereo not drawn)
inhibition [1]: < 50%

COc1ccc(CC2c3ccc(N4CCCCC4)cc3CCN2CC(=O)NCc2ccccc2)cc1OC (stereo not drawn)
inhibition [1]: < 50%

CCCOc1ccc2c(c1)CCN(CC(=O)NCc1ccccc1)C2Cc1ccc(OC)c(OC)c1 (stereo not drawn)
inhibition [1]: < 50%

COc1ccc(CC2c3ccc(NC(=O)Nc4ccccc4)cc3CCN2CC(=O)NCc2ccccc2)cc1OC (stereo not drawn)
inhibition [1]: < 50%

COc1ccc(CC2c3ccc(N4CCCC4)cc3CCN2CC(=O)NCc2ccccc2)cc1OC (stereo not drawn)
inhibition [1]: < 50%

CCCCCNc1ccc2c(c1)CCN(CC(=O)NCc1ccccc1)C2Cc1ccc(OC)c(OC)c1 (stereo not drawn)
inhibition [1]: < 50%

COc1ccc(CC2c3ccc(NCC(=O)N(C)C)cc3CCN2CC(=O)NCc2ccccc2)cc1OC (stereo not drawn)
inhibition [1]: < 50%

CCOC(=O)CCCCCCOc1ccc2c(c1)CCN(CC(=O)NCc1ccccc1)C2Cc1ccc(OC)c(OC)c1 (stereo not drawn)
inhibition [1]: < 50%

CCOc1ccc2c(c1)C(Cc1ccc(OC)c(OC)c1)N(CC(=O)NCc1ccccc1)CC2 (stereo not drawn)
Activity [2]: inactive
Activity [3]: inactive
Ratio Ke (Homo sapiens [9]): 268
inhibition [1]: < 50%

CCCN(C)c1ccc2c(c1)CCN(CC(=O)NCc1ccccc1)C2Cc1ccc(OC)c(OC)c1 (stereo not drawn)
Activity [2]: inactive
Activity [3]: inactive
inhibition [1]: < 50%

COc1ccc(CC2c3ccc(NCc4ccccc4)cc3CCN2CC(=O)NCc2ccccc2)cc1OC (stereo not drawn)
inhibition [1]: < 50%

CCCCCCNc1ccc2c(c1)CCN(CC(=O)NCc1ccccc1)C2Cc1ccc(OC)c(OC)c1 (stereo not drawn)
inhibition [1]: < 50%

CCOC(=O)CNc1ccc2c(c1)CCN(CC(=O)NCc1ccccc1)C2Cc1ccc(OC)c(OC)c1 (stereo not drawn)
Activity [2]: inactive
Activity [3]: inactive
inhibition [1]: < 50%

COc1ccc(CC2c3ccc(NCCCC(=O)OC(C)(C)C)cc3CCN2CC(=O)NCc2ccccc2)cc1OC (stereo not drawn)
inhibition [5]: Active
inhibition [6]: Active
inhibition [7]: Active
inhibition [1]: < 50%
Ke(app) [8]: 1010 nM

COc1ccc(CC2c3ccc(NCc4cccnc4)cc3CCN2CC(=O)NCc2ccccc2)cc1OC (stereo not drawn)
inhibition [1]: < 50%

COc1ccc(CC2c3ccc(N(C)CC4CC4)cc3CCN2CC(=O)NCc2ccccc2)cc1OC (stereo not drawn)
inhibition [1]: < 50%

CCCCCN(C)c1ccc2c(c1)CCN(CC(=O)NCc1ccccc1)C2Cc1ccc(OC)c(OC)c1 (stereo not drawn)
inhibition [1]: < 50%

COc1ccc(CC2c3ccc(NC(C)C)cc3CCN2CC(=O)NCc2ccccc2)cc1OC (stereo not drawn)
inhibition [1]: < 50%

CCOC(=O)C(C)Nc1ccc2c(c1)CCN(CC(=O)NCc1ccccc1)C2Cc1ccc(OC)c(OC)c1 (stereo not drawn)
inhibition [1]: < 50%

CCCNc1ccc2c(c1)CCN(CC(=O)NCc1ccccc1)C2Cc1ccc(OC)c(OC)c1 (stereo not drawn)
inhibition [1]: < 50%

COc1ccc(CC2c3ccc(OC(C)C)cc3CCN2CC(=O)NCc2ccccc2)cc1OC (stereo not drawn)
inhibition [1]: < 50%

COc1ccc(CC2c3ccc(NCc4ccncc4)cc3CCN2CC(=O)NCc2ccccc2)cc1OC (stereo not drawn)
inhibition [1]: < 50%

CCCCCCNC(=O)Nc1ccc2c(c1)CCN(CC(=O)NCc1ccccc1)C2Cc1ccc(OC)c(OC)c1 (stereo not drawn)
inhibition [1]: < 50%

COc1ccc(CC2c3ccc(OS(=O)(=O)c4ccccc4)cc3CCN2CC(=O)NCc2ccccc2)cc1OC (stereo not drawn)
inhibition [1]: < 50%

COc1ccc(CC2c3ccc(NS(C)(=O)=O)cc3CCN2CC(=O)NCc2ccccc2)cc1OC (stereo not drawn)
inhibition [1]: < 50%
